{"source": "ChEMBL document CHEMBL1146986", "about": "“Synthesis and SAR studies of very potent imidazopyridine antiprotozoal agents” (Bioorg Med Chem Lett, 2006)", "key": {"Eimeria tenella [1]": {"tested_on": "Eimeria tenella", "experiment": "Antiparasitic activity against Eimeria tenella in chicken at 12.5 ppm in feed assessed as percent reduction in oocyst", "type": "functional", "set-up": "scale not given: the % may be the effect or the level left", "procedure,_shortened": "(§1)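 Infected chickens given compound orally in feed (ppm), seven-day in vivo efficacy model; activity quantified from oocyst shedding and graded as percent oocyst reduction versus infection.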"}, "Eimeria acervulina [2]": {"tested_on": "Eimeria acervulina", "experiment": "Antiparasitic activity against Eimeria acervulina in chicken at 12.5 ppm in feed assessed as percent reduction in oocyst", "type": "functional", "set-up": "scale not given: the % may be the effect or the level left", "procedure,_shortened": "as §1"}, "[3]": {"biological_target": "cGMP-dependent protein kinase (Eimeria tenella, UniProt Q8MMZ8)", "sequence (Q8MMZ8 whole entry)": "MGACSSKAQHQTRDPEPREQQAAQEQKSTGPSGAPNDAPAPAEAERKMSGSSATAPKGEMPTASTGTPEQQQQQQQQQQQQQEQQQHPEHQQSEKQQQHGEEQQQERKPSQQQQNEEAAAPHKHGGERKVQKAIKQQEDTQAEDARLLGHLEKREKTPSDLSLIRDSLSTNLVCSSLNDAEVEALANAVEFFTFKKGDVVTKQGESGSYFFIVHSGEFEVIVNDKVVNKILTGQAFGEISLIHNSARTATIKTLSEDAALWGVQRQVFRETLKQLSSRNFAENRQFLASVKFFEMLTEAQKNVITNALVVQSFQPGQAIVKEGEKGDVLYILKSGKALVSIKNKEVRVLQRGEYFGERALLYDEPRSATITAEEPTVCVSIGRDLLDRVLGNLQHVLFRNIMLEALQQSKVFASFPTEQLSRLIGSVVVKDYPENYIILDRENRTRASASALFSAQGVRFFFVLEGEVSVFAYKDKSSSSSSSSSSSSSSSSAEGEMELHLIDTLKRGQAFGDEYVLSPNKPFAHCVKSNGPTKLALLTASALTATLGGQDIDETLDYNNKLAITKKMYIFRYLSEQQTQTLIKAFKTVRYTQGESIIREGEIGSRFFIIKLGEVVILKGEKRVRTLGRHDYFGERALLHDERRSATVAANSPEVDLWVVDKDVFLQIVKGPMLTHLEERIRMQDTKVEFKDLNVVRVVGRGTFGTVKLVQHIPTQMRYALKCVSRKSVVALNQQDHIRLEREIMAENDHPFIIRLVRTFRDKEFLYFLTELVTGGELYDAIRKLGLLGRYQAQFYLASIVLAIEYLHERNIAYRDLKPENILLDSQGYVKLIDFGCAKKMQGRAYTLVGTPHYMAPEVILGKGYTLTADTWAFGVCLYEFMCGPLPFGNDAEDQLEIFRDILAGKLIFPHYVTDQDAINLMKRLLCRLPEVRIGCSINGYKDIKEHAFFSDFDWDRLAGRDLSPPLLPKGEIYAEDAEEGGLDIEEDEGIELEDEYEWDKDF", "experiment": "Inhibitory activity against PKG"}, "Eimeria acervulina [4]": {"tested_on": "Eimeria acervulina", "experiment": "Antiparasitic activity against Eimeria acervulina in chicken at 25 ppm in feed assessed as percent reduction in oocyst", "type": "functional", "set-up": "scale not given: the % may be the effect or the level left", "procedure,_shortened": "as §1"}, "Eimeria tenella [5]": {"tested_on": "Eimeria tenella", "experiment": "Antiparasitic activity against Eimeria tenella in chicken at 25 ppm in feed assessed as percent reduction in oocyst", "type": "functional", "set-up": "scale not given: the % may be the effect or the level left", "procedure,_shortened": "as §1"}, "Salmonella typhimurium [6]": {"tested_on": "Salmonella typhimurium", "experiment": "[…] against Salmonella Typhimurium TA98 at 6000 ug/plate by Ames microbial mutagenesis assay", "type": "functional, organism-based", "conditions": "Salmonella enterica subsp. enterica serovar Typhimurium", "procedure,_shortened": "(§2)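 Plate-incorporation reverse mutation test: about 10^8 bacterial cells in molten top agar are mixed with test article in DMSO and cofactor plus S9 fraction (50 µL/plate) from induced male Sprague–Dawley rats. Plated in triplicate and incubated 37 °C for 48 h. Revertant colonies are counted automatically, as mean ± standard deviation (n = 3). A twofold or greater increase over solvent control counts as positive.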"}, "Eimeria acervulina [7]": {"tested_on": "Eimeria acervulina", "experiment": "Antiparasitic activity against Eimeria acervulina in chicken at 6.25 ppm in feed assessed as percent reduction in oocyst", "type": "functional", "set-up": "scale not given: the % may be the effect or the level left", "procedure,_shortened": "(§3)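 Seven-day in vivo anticoccidial model in chickens infected with E. tenella and E. acervulina. Compound is given orally in feed (ppm). Oocyst shedding from infected birds is quantified, and activity is graded by percent oocyst reduction.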"}, "Salmonella typhimurium [8]": {"tested_on": "Salmonella typhimurium", "experiment": "[…] against Salmonella Typhimurium TA98 at 3000 ug/plate by Ames microbial mutagenesis assay", "type": "functional, organism-based", "conditions": "Salmonella enterica subsp. enterica serovar Typhimurium", "procedure,_shortened": "as §2"}, "Salmonella typhimurium [9]": {"tested_on": "Salmonella typhimurium", "experiment": "[…] against Salmonella Typhimurium TA100 at 6000 ug/plate by Ames microbial mutagenesis assay", "type": "functional, organism-based", "conditions": "Salmonella enterica subsp. enterica serovar Typhimurium", "procedure,_shortened": "as §2"}, "Salmonella typhimurium [10]": {"tested_on": "Salmonella typhimurium", "experiment": "[…] against Salmonella Typhimurium TA100 at 3000 ug/plate by Ames microbial mutagenesis assay", "type": "functional, organism-based", "conditions": "Salmonella enterica subsp. enterica serovar Typhimurium", "procedure,_shortened": "as §2"}, "Eimeria tenella [11]": {"tested_on": "Eimeria tenella", "experiment": "Antiparasitic activity against Eimeria tenella in chicken at 6.25 ppm in feed assessed as percent reduction in oocyst", "type": "functional", "set-up": "scale not given: the % may be the effect or the level left", "procedure,_shortened": "as §3"}}, "note": "Calls of active or inactive are those of the source. The rule behind the calls is not given here."}
{"smiles": "CN(C)Cc1ccn2c(-c3ccnc(NCC(C)(C)C)n3)c(-c3ccc(F)cc3)nc2c1", "values": [{"measurement": "Activity", "setting": "Eimeria tenella [1]", "value": ">=80%"}, {"measurement": "Activity", "setting": "Eimeria acervulina [2]", "value": ">=80%"}, {"measurement": "IC50", "setting": "[3]", "value": 0.15, "unit": "nM"}]}
{"smiles": "CN(C)Cc1ccn2c(-c3ccncn3)c(-c3ccc(F)cc3)nc2c1", "values": [{"measurement": "Activity", "setting": "Eimeria acervulina [4]", "value": "<50", "unit": "%"}, {"measurement": "Activity", "setting": "Eimeria tenella [5]", "value": "<50", "unit": "%"}, {"measurement": "IC50", "setting": "[3]", "value": 1.9, "unit": "nM"}]}
{"smiles": "CNCc1ccn2c(-c3ccnc(N)n3)c(-c3ccc(F)cc3)nc2c1", "values": [{"measurement": "Activity", "setting": "Eimeria acervulina [4]", "value": "<50", "unit": "%"}, {"measurement": "Activity", "setting": "Eimeria tenella [5]", "value": "<50", "unit": "%"}, {"measurement": "IC50", "setting": "[3]", "value": 0.15, "unit": "nM"}]}
{"smiles": "CN1CCC(c2ccn3c(-c4ccnc(N)n4)c(-c4ccc(F)cc4)nc3c2)CC1", "values": [{"measurement": "Activity", "setting": "Salmonella typhimurium [6]", "value": "Active"}, {"measurement": "Activity", "setting": "Eimeria acervulina [7]", "value": ">=80%"}, {"measurement": "Activity", "setting": "Salmonella typhimurium [8]", "value": "Active"}, {"measurement": "Activity", "setting": "Eimeria acervulina [2]", "value": 50, "unit": "%"}, {"measurement": "Activity", "setting": "Salmonella typhimurium [9]", "value": "Active"}, {"measurement": "IC50", "setting": "[3]", "value": 0.04, "unit": "nM"}, {"measurement": "Activity", "setting": "Salmonella typhimurium [10]", "value": "Active"}, {"measurement": "Activity", "setting": "Eimeria tenella [11]", "value": ">=80%"}]}
{"smiles": "Nc1nccc(-c2c(-c3ccc(F)cc3)nc3cc(Cl)ccn23)n1", "values": [{"measurement": "Activity", "setting": "Eimeria acervulina [4]", "value": "<50", "unit": "%"}, {"measurement": "Activity", "setting": "Eimeria tenella [5]", "value": "<50", "unit": "%"}, {"measurement": "IC50", "setting": "[3]", "value": 2.7, "unit": "nM"}]}
{"smiles": "CN(C)Cc1ccn2c(-c3ccnc(NCc4ccccc4)n3)c(-c3ccc(F)cc3)nc2c1", "values": [{"measurement": "Activity", "setting": "Eimeria acervulina [4]", "value": ">=80%"}, {"measurement": "Activity", "setting": "Eimeria tenella [5]", "value": ">=80%"}, {"measurement": "IC50", "setting": "[3]", "value": 0.081, "unit": "nM"}]}
{"smiles": "COc1nccc(-c2c(-c3ccc(F)cc3)nc3cc(CN(C)C)ccn23)n1", "values": [{"measurement": "Activity", "setting": "Eimeria acervulina [4]", "value": "<50", "unit": "%"}, {"measurement": "Activity", "setting": "Eimeria tenella [5]", "value": "<50", "unit": "%"}, {"measurement": "IC50", "setting": "[3]", "value": 2.6, "unit": "nM"}]}
{"smiles": "Nc1nccc(-c2c(-c3ccc(F)cc3)nc3cc(CO)ccn23)n1", "values": [{"measurement": "Activity", "setting": "Eimeria acervulina [4]", "value": "<50", "unit": "%"}, {"measurement": "Activity", "setting": "Eimeria tenella [5]", "value": "<50", "unit": "%"}, {"measurement": "IC50", "setting": "[3]", "value": 2.7, "unit": "nM"}]}
{"smiles": "Nc1nccc(-c2c(-c3ccc(F)cc3)nc3cc(C4CCNCC4)ccn23)n1", "values": [{"measurement": "Activity", "setting": "Eimeria acervulina [4]", "value": "<50", "unit": "%"}, {"measurement": "Activity", "setting": "Eimeria tenella [5]", "value": "<50", "unit": "%"}, {"measurement": "IC50", "setting": "[3]", "value": 0.05, "unit": "nM"}]}
{"smiles": "CCCNc1nccc(-c2c(-c3ccc(F)cc3)nc3cc(CN(C)C)ccn23)n1", "values": [{"measurement": "Activity", "setting": "Eimeria tenella [1]", "value": ">=80%"}, {"measurement": "Activity", "setting": "Eimeria acervulina [2]", "value": ">=80%"}, {"measurement": "IC50", "setting": "[3]", "value": 0.13, "unit": "nM"}]}
{"smiles": "CNc1nccc(-c2c(-c3ccc(F)cc3)nc3cc(CN(C)C)ccn23)n1", "values": [{"measurement": "Activity", "setting": "Eimeria acervulina [4]", "value": ">=80%"}, {"measurement": "Activity", "setting": "Eimeria tenella [5]", "value": ">=80%"}, {"measurement": "IC50", "setting": "[3]", "value": 0.17, "unit": "nM"}]}
{"smiles": "CN(C)Cc1ccn2c(-c3ccnc(N(C)C)n3)c(-c3ccc(F)cc3)nc2c1", "values": [{"measurement": "Activity", "setting": "Eimeria acervulina [4]", "value": "<50", "unit": "%"}, {"measurement": "Activity", "setting": "Eimeria tenella [5]", "value": "<50", "unit": "%"}, {"measurement": "IC50", "setting": "[3]", "value": 2.5, "unit": "nM"}]}
{"smiles": "NCc1ccn2c(-c3ccnc(N)n3)c(-c3ccc(F)cc3)nc2c1", "values": [{"measurement": "Activity", "setting": "Eimeria acervulina [4]", "value": "<50", "unit": "%"}, {"measurement": "Activity", "setting": "Eimeria tenella [5]", "value": "<50", "unit": "%"}, {"measurement": "IC50", "setting": "[3]", "value": 0.18, "unit": "nM"}]}
{"smiles": "N#Cc1ccn2c(-c3ccnc(N)n3)c(-c3ccc(F)cc3)nc2c1", "values": [{"measurement": "Activity", "setting": "Eimeria acervulina [4]", "value": "<50", "unit": "%"}, {"measurement": "Activity", "setting": "Eimeria tenella [5]", "value": "<50", "unit": "%"}, {"measurement": "IC50", "setting": "[3]", "value": 11.3, "unit": "nM"}]}
{"smiles": "CN(C)Cc1ccn2c(-c3ccnc(N)n3)c(-c3ccc(F)cc3)nc2c1", "values": [{"measurement": "Activity", "setting": "Salmonella typhimurium [6]", "value": "Active"}, {"measurement": "Activity", "setting": "Eimeria tenella [1]", "value": ">=80%"}, {"measurement": "Activity", "setting": "Eimeria acervulina [7]", "value": 50, "unit": "%"}, {"measurement": "Activity", "setting": "Salmonella typhimurium [8]", "value": "Active"}, {"measurement": "Activity", "setting": "Eimeria acervulina [2]", "value": ">=80%"}, {"measurement": "Activity", "setting": "Salmonella typhimurium [9]", "value": "Active"}, {"measurement": "IC50", "setting": "[3]", "value": 0.11, "unit": "nM"}, {"measurement": "Activity", "setting": "Salmonella typhimurium [10]", "value": "Active"}, {"measurement": "Activity", "setting": "Eimeria tenella [11]", "value": 50, "unit": "%"}]}
